{
  "source": "ChEMBL document CHEMBL1123106",
  "about": "“Synthesis and biological activity of modified peptide inhibitors of angiotensin-converting enzyme” (J Med Chem, 1985)",
  "key": {"[1]": {"tested_on": "Rattus norvegicus", "experiment": "% Decrease in mean arterial pressure in conscious renal hypertensive rats at a dose of 3 mg/Kg, administered perorally at MAP 190 mmHg", "format": "functional, Artery", "how_it_was_run": "(§1)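 Conscious two-kidney, one-clip Goldblatt renal hypertensive rats (N = 3) were dosed orally at 3 or 30 mg/kg. Predose mean arterial pressure was about 190 mmHg. The read-out is % decrease in mean arterial pressure. N marks no significant lowering of arterial pressure at that dose.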"}, "[2]": {"tested_on": "Angiotensin-converting enzyme (Cavia porcellus)", "experiment": "In vitro inhibitory activity against Angiotensin I converting enzyme from unpurified guinea pig serum; No significant activity"}, "[3]": {"tested_on": "Rattus norvegicus", "experiment": "% Decrease in mean arterial pressure in conscious renal hypertensive rats at a dose of 30 mg/Kg, administered perorally at MAP 190 mmHg", "format": "functional, Artery", "how_it_was_run": "as §1"}, "[4]": {"tested_on": "Rattus norvegicus", "experiment": "% Decrease in mean arterial pressure in conscious renal hypertensive rats at a dose of 3 mg/Kg, administered perorally at MAP 190 mm Hg; N means no significant lowering of arterial pressure", "format": "functional, organism-based", "conditions": "Artery", "how_it_was_run": "as §1"}, "[5]": {"tested_on": "Rattus norvegicus", "experiment": "% decrease in mean arterial pressure in conscious renal hypertensive rats at a dose of 3 mg/Kg, administered perorally at MAP 190 mm Hg", "format": "functional, Artery", "how_it_was_run": "as §1"}, "[6]": {"tested_on": "Rattus norvegicus", "experiment": "% decrease in mean arterial pressure in conscious renal hypertensive rats at a dose of 30 mg/Kg, administered perorally at MAP 190 mmHg", "format": "functional, Artery", "how_it_was_run": "as §1"}, "[7]": {"tested_on": "Rattus norvegicus", "experiment": "% decrease in mean arterial pressure in conscious renal hypertensive rats at a dose of 3 mg/Kg, administered perorally at MAP 190 mm Hg; N means no significant lowering of arterial pressure", "format": "functional, organism-based", "conditions": "Artery", "how_it_was_run": "as §1"}, "[8]": {"tested_on": "Rattus norvegicus", "experiment": "% decrease in mean arterial pressure in conscious renal hypertensive rats at a dose of 3 mg/Kg, administered perorally at MAP 190 mmHg", "format": "functional, Artery", "how_it_was_run": "as §1"}},
  "data": [
    {"smiles": "CCOC(=O)[C@H](CCc1ccccc1)N[C@@H](C)C(=O)N1Cc2ccccc2C[C@H]1C(=O)O", "values": [
      {"measurement": "Decrease in mean arterial pressure", "setting": "[1]", "value": 54, "unit": "%"}
    ]},
    {"smiles": "CC(SC(CCc1ccccc1)C(=O)O)C(=O)NC1(C(=O)O)CCC(c2ccccc2)CC1", "note": "(stereo not drawn)", "values": [
      {"measurement": "IC50", "setting": "[2]", "value": "No significant activity"}
    ]},
    {"smiles": "CC(C(=O)N1CCC[C@H]1C(=O)O)S(=O)(=O)C(CCc1ccccc1)C(=O)O", "note": "(stereo partly drawn)", "values": [
      {"measurement": "IC50", "setting": "[2]", "value": "No significant activity"}
    ]},
    {"smiles": "CCOC(=O)C(CCc1ccccc1)S(=O)(=O)C(C)C(=O)N1CCC[C@H]1C(=O)O", "note": "(stereo partly drawn)", "values": [
      {"measurement": "IC50", "setting": "[2]", "value": "No significant activity"}
    ]},
    {"smiles": "CCOC(=O)C(CCc1ccccc1)[S+]([O-])C(C)C(=O)N1C2CCCCC2C[C@H]1C(=O)O", "note": "(stereo partly drawn)", "values": [
      {"measurement": "Decrease in mean arterial pressure", "setting": "[3]", "value": 10, "unit": "%"},
      {"measurement": "Decrease in mean arterial pressure", "setting": "[4]", "value": "No significant activity"}
    ]},
    {"smiles": "CCOC(=O)[C@H](CCc1ccccc1)N[C@@H](C)C(=O)N1CCC[C@H]1C(=O)O", "values": [
      {"measurement": "Decrease in mean arterial pressure", "setting": "[5]", "value": 55, "unit": "%"}
    ]},
    {"smiles": "CCOC(=O)C(CCc1ccccc1)OC(C)C(=O)N1C(C(=O)O)CC2CCCCC21", "note": "(stereo not drawn)", "values": [
      {"measurement": "Decrease in mean arterial pressure", "setting": "[6]", "value": 12, "unit": "%"},
      {"measurement": "Decrease in mean arterial pressure", "setting": "[7]", "value": "No significant activity"}
    ]},
    {"smiles": "C[C@H](CS)C(=O)N1CCC[C@H]1C(=O)O", "note": "[CAPTOPRIL]", "values": [
      {"measurement": "Decrease in mean arterial pressure", "setting": "[5]", "value": 49, "unit": "%"}
    ]},
    {"smiles": "CCOC(=O)C(CCc1ccccc1)OC(C)C(=O)N1Cc2ccccc2CC1C(=O)O", "note": "(stereo not drawn)", "values": [
      {"measurement": "Decrease in mean arterial pressure", "setting": "[6]", "value": 18, "unit": "%"},
      {"measurement": "Decrease in mean arterial pressure", "setting": "[8]", "value": 8, "unit": "%"}
    ]},
    {"smiles": "CC(SC(CCc1ccccc1)C(=O)O)C(=O)NC1(C(=O)O)CCCC1", "note": "(stereo not drawn)", "values": [
      {"measurement": "IC50", "setting": "[2]", "value": "No significant activity"}
    ]},
    {"smiles": "CC(OC(CCc1ccccc1)C(=O)O)C(=O)N1CCCC1C(=O)O", "note": "(stereo not drawn)", "values": [
      {"measurement": "Decrease in mean arterial pressure", "setting": "[6]", "value": 9, "unit": "%"},
      {"measurement": "Decrease in mean arterial pressure", "setting": "[7]", "value": "No significant activity"}
    ]},
    {"smiles": "CCOC(=O)C(CCc1ccccc1)OC(C)C(=O)N1CCCC1C(=O)O", "note": "(stereo not drawn)", "values": [
      {"measurement": "Decrease in mean arterial pressure", "setting": "[3]", "value": 3, "unit": "%"},
      {"measurement": "Decrease in mean arterial pressure", "setting": "[7]", "value": "No significant activity"}
    ]},
    {"smiles": "CCOC(=O)[C@H](CCc1ccccc1)N[C@@H](C)C(=O)N1C2CCCCC2C[C@H]1C(=O)O", "note": "(stereo partly drawn)", "values": [
      {"measurement": "Decrease in mean arterial pressure", "setting": "[5]", "value": 46, "unit": "%"}
    ]}
  ]
}
